Results: ChEMBL document CHEMBL4251609, “Substrate-derived triazolo- and azapeptides as inhibitors of cathepsins K and S” (Eur J Med Chem, 2018)
Calls of active or inactive are those of the source. The rule behind the calls is not given here.

Assays:
Cathepsin K [1] = biological target: T1, Cathepsin K (Homo sapiens, UniProt P43235); experiment: Inhibition of human cathepsin K
T1 sequence (P43235 whole entry): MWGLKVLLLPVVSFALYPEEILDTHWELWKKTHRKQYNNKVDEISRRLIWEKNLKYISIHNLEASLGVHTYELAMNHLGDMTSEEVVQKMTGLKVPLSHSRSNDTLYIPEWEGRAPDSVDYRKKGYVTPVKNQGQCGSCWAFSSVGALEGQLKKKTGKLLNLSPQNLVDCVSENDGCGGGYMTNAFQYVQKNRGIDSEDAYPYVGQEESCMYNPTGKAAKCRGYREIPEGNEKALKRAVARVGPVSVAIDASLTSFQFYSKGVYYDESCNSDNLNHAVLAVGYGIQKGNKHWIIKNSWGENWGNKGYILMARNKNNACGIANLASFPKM

Trypsin (Homo sapiens) = Trypsin (Homo sapiens) (UniProt P07477+P07478+P35030); experiment: Inhibition of trypsin (unknown origin) incubated for 30 mins using Abz-Thr-Pro-Arg-Ser-Ala-Leu-Gln-EDDnp substrate; type: protein assay
Homo sapiens = species: Homo sapiens; experiment: Inhibition of chymotrypsin (unknown origin) incubated for 30 mins using Abz-Thr-Pro-Phe-Ser-Gly-Gln-EDDnp substrate
[2] = biological target: T2, Neutrophil elastase (Homo sapiens) (UniProt P08246); experiment: Inhibition of human neutrophil elastase incubated for 30 mins using Abz-Ala-Pro-Glu-Glu-Ile-Met-Arg-Arg-Gln-(3-NO2-Tyr) substrate
T2 sequence (whole entry): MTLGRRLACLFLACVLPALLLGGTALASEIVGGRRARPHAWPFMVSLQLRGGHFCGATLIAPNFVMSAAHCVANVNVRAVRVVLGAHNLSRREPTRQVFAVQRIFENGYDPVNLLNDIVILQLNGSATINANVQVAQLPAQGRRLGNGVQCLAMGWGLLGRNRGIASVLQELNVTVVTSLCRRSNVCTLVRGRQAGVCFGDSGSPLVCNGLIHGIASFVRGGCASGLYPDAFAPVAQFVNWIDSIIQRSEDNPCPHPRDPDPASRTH

[3] = biological target: 72 kDa type IV collagenase (Homo sapiens) (UniProt P08253); experiment: Inhibition of human recombinant MMP-2 expressed in CHO cells incubated for 30 mins by Mca-Arg-Pro-Pro-Gly-Phe-Ser-Ala-Phe-Lys(Dnp) substrate; type: cell-based
[4] = biological target: Cathepsin D (Homo sapiens) (UniProt P07339); experiment: Inhibition of human cathepsin D incubated for 30 mins using Mca-Gly-Lys-Pro-Ile-Leu-Phe-Phe-Arg-Leu-Lys(Dnp)-D-Arg-NH2 substrate
[5] = biological target: T3, Pro-cathepsin H (Homo sapiens) (UniProt P09668); experiment: Inhibition of human cathepsin H using fluorogenic AMC-derived peptide substrate assessed as reduction in residual activity preincubated for 30 mins followed by substrate addition
T3 sequence (whole entry): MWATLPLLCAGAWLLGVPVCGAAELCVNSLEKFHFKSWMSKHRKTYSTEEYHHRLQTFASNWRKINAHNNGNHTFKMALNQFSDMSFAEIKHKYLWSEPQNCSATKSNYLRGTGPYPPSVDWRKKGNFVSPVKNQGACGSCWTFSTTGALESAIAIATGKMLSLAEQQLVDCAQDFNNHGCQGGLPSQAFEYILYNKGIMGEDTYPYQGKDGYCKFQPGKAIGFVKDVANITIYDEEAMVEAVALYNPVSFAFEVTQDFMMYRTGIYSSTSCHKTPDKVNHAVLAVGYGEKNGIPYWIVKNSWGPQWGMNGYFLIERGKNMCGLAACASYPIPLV

[6] = biological target: Cathepsin B (Homo sapiens) (UniProt P07858); experiment: Inhibition of human cathepsin B
[7] = biological target: T4, Cathepsin K (Homo sapiens) (UniProt P43235); experiment: Inhibition of human cathepsin K using fluorogenic AMC-derived peptide substrate assessed as reduction in residual activity preincubated for 30 mins followed by substrate addition
T4 sequence (whole entry): T1 sequence (P43235 whole entry)

Procathepsin L [8] = biological target: T5, Procathepsin L (Homo sapiens, UniProt P07711); experiment: Inhibition of human cathepsin L using fluorogenic AMC-derived peptide substrate assessed as reduction in residual activity preincubated for 30 mins followed by substrate addition
Target sequence in this assay (P07711 114-333 limits assumed): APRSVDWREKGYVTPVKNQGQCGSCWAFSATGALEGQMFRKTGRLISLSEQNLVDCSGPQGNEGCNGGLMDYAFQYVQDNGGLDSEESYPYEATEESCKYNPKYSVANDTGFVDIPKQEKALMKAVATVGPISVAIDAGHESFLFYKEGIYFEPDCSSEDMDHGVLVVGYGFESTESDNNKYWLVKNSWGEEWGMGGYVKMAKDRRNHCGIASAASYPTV

Cathepsin S [9] = biological target: T6, Cathepsin S (Homo sapiens, UniProt P25774); experiment: Inhibition of human cathepsin S at 300 uM preincubated for 30 mins followed by Biot-(PEG)2-Ahx-LeuValGly-DMK addition measured after 1 hr by chemiluminescence assay
Target sequence in this assay (P25774 115-331 limits assumed): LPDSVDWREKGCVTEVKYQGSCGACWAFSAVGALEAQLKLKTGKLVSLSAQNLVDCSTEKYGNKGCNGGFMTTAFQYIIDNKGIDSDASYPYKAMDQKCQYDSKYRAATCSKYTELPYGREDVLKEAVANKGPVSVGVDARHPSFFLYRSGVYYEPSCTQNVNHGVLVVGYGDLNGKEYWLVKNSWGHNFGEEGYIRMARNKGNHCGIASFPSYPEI

Cathepsin S [10] = biological target: T6, Cathepsin S; experiment: (§1) Reversible competitive inhibition of human cathepsin S using fluorogenic AMC-derived peptide substrate assessed as reduction in residual activity at pH 5.5 preincubated for 30 mins followed by substrate addition
How it was run: (§2)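 Ki values for cathepsin S determined at pH 5.5 and again at pH 7.4, a pH at which this enzyme stays stable and active, to compare the two conditions.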
Target sequence in this assay (P25774 115-331 limits assumed): as above

Cathepsin S [11] = biological target: T6, Cathepsin S; experiment: Reversible inhibition of human cathepsin S at 300 uM in presence of excess Z-LR-AMC
Target sequence in this assay (P25774 115-331 limits assumed): as above

Cathepsin S [12] = biological target: T6, Cathepsin S; experiment: as §1; settings: read-out: Ki; how it was run: as §2
Target sequence in this assay (P25774 whole entry): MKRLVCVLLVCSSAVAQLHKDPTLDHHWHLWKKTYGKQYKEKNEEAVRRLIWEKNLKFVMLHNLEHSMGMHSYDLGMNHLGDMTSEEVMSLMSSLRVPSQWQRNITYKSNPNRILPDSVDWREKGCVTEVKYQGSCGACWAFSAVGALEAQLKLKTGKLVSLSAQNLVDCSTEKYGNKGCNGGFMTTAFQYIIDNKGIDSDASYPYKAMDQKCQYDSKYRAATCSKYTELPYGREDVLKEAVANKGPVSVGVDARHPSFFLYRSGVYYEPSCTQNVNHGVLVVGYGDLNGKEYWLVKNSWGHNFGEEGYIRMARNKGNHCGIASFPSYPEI

Cathepsin S [13] = biological target: T6, Cathepsin S; experiment: Reversible competitive inhibition of human cathepsin S using fluorogenic AMC-derived peptide substrate assessed as reduction in residual activity at pH 7.4 preincubated for 30 mins followed by substrate addition; settings: read-out: Ki; how it was run: as §2
Target sequence in this assay (P25774 whole entry): as above

Cathepsin K [14] = biological target: T1, Cathepsin K; experiment: Reversible competitive inhibition of human cathepsin K using fluorogenic AMC-derived peptide substrate assessed as reduction in residual activity preincubated for 30 mins followed by substrate addition
How it was run: (§3)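 Inhibition constants (Ki) determined at pH 5.5, with reversibility and competitive mode also assessed.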

Procathepsin L [15] = biological target: T5, Procathepsin L; experiment: Reversible competitive inhibition of human cathepsin L using fluorogenic AMC-derived peptide substrate assessed as reduction in residual activity preincubated for 30 mins followed by substrate addition; how it was run: as §3
Target sequence in this assay (P07711 whole entry): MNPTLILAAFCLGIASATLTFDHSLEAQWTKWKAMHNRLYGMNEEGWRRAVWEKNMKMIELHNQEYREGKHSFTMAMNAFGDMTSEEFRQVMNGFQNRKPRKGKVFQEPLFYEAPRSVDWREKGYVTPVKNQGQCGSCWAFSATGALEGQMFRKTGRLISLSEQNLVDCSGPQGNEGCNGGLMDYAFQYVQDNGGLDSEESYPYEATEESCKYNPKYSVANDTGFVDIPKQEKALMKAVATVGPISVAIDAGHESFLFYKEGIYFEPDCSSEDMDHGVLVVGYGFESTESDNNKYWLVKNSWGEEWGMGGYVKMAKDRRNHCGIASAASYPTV

Pro-cathepsin H = biological target: T7, Pro-cathepsin H (Homo sapiens, UniProt P09668); experiment: Reversible competitive inhibition of human cathepsin H using fluorogenic AMC-derived peptide substrate assessed as reduction in residual activity preincubated for 30 mins followed by substrate addition
T7 sequence (P09668 whole entry): T3 sequence (whole entry)

Cathepsin S [16] = biological target: T6, Cathepsin S; experiment: Inhibition of human cathepsin S using fluorogenic AMC-derived peptide substrate assessed as reduction in residual activity preincubated for 30 mins followed by substrate addition
Target sequence in this assay (P25774 115-331 limits assumed): as the sequence (P25774 115-331 limits assumed) above

[17] = biological target: T4, Cathepsin K (Homo sapiens); experiment: Inhibition of human cathepsin K […] activity assessed as normalized bradykinin equivalents ratio at 1 uM pre-incubated for 15 mins before bradykinin substrate addition by competitive enzyme immunoassay (reference value: <0.5%); design: scale not given: the % may be the effect or the level left
[18] = biological target: T4, Cathepsin K (Homo sapiens); experiment: Inhibition of human cathepsin K […] activity assessed as normalized bradykinin equivalents ratio at 1 uM pre-incubated for 15 mins before kallidin substrate addition by competitive enzyme immunoassay (reference value: <0.5%); design: scale not given: the % may be the effect or the level left

Chain of 72 kDa type IV collagenase (Homo sapiens) (P08253 110-660 limits assumed): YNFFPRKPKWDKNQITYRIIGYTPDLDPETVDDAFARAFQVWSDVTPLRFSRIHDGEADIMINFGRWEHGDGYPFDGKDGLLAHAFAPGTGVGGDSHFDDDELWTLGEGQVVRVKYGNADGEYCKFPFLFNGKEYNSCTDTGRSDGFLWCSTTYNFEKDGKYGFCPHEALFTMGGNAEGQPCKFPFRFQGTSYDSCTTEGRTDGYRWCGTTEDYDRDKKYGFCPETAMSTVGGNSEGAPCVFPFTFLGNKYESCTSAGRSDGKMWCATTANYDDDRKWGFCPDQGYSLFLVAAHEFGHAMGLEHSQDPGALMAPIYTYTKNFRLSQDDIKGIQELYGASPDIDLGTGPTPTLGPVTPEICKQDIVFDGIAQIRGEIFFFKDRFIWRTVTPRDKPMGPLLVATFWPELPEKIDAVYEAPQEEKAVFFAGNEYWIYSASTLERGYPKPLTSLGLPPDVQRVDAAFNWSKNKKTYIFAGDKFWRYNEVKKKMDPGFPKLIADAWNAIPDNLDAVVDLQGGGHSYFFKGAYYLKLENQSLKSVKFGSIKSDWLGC
Chain of Cathepsin D (Homo sapiens) (P07339 65-162 limits assumed): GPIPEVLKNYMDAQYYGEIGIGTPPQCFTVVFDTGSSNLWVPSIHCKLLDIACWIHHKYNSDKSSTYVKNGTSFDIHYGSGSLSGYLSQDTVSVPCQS
Chain of Cathepsin D (Homo sapiens) (P07339 169-412 limits assumed): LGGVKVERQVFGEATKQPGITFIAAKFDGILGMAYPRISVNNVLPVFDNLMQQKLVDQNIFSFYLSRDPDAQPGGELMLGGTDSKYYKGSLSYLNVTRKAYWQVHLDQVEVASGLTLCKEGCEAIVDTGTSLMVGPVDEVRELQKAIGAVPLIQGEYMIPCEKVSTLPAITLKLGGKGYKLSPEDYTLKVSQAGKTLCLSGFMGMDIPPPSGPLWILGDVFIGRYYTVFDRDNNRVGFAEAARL

CC(C)(F)C[C@H](N[C@@H](c1ccc(-c2ccc(S(C)(=O)=O)cc2)cc1)C(F)(F)F)C(=O)NC1(C#N)CC1 [ODANACATIB]
Ki (Cathepsin K [1]): 0.00018 µM

CSCC[C@H](NC(=O)[C@@H]1CCCN1C(=O)[C@H](Cc1c[nH]cn1)NC(=O)[C@H](Cc1c[nH]c2ccccc12)NC(=O)[C@H](CCCNC(=N)N)NC(=O)CNC(C)=O)C(=O)NCc1cn([C@@H](C)C(=O)N2CCC[C@H]2C(=O)N[C@@H](Cc2c[nH]c3ccccc23)C(=O)N[C@@H](CCC(=O)O)C(=O)N[C@H](C)C(=O)N[C@H](CCCNC(=N)N)C(N)=O)nn1
inhibition (Trypsin (Homo sapiens)): inactive | inhibition (Homo sapiens): inactive | inhibition [2]: inactive | inhibition [3]: inactive | inhibition [4]: inactive | inhibition [5]: inactive | inhibition [6]: inactive | inhibition [7]: Active | inhibition (Procathepsin L [8]): Active | inhibition (Cathepsin S [9]): Active | inhibition (Cathepsin S [10]): Active | inhibition (Cathepsin S [11]): inactive | Ki (Cathepsin S [12]): 15 µM | Ki (Cathepsin S [13]): 42 µM | Ki (Cathepsin K [14]): 10 µM | Ki (Procathepsin L [15]): 30 µM | Ki (Pro-cathepsin H): Not Active | inhibition (Cathepsin S [16]): Active

CCCNC(=O)[C@H]1O[C@@H]1C(=O)N[C@H](C(=O)N1CCC[C@H]1C(=O)O)[C@@H](C)CC
Activity [17]: < 0.5% | Activity [18]: < 0.5%
